The values below come from ChEMBL document CHEMBL4428057, “Discovery, Synthesis, and Evaluation of 2,4-Diaminoquinazolines as a Novel Class of Pancreatic β-Cell-Protective Agents against Endoplasmic Reticulum (ER) Stress” (J Med Chem, 2016).

pEC50: −log10 of the molar value. Active and inactive are the calls of the source. The rule behind the calls is not given here.

Test [1] deals with INS1. In words: Protection against tunicamycin induced endoplasmic reticulum stress in rat INS-1 cells assessed as increase in cell viability after 3 days by CellTiter-Glo assay. Type of test: functional, cell-based. The settings on record: INS1, 72 h. Summed up:
(§1)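 INS-1 cells at 3×10^3/well (384-well) co-treated with Tm 0.1 µg/mL and compound for 72 h; CellTiter-Glo ATP luminescence. Activity is % rescue, with Tm alone = 0% and DMSO without Tm = 100%. EC50 from ten 2-fold serial dilutions by curve fit; triplicate.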

In test [2] the test system is INS1. In words: Protection against tunicamycin induced endoplasmic reticulum stress in rat INS-1 cells assessed as increase in cell viability after 3 days by CellTiter-Glo assay relative to control. Type of test: functional. In short, it runs like this:
as §1
A general note: In ATP-based viability assays light output follows the ATP content of the culture.

Test [3] concerns INS1. As to the kind of experiment: Protection against tunicamycin induced endoplasmic reticulum stress in rat INS-1 cells assessed as increase in cell viability at 5 uM after 72 hrs by CellTiter-Glo assay. Type of test: functional, cell-based.
Test [4] concerns INS1. In words: Protection against tunicamycin induced endoplasmic reticulum stress in rat INS-1 cells assessed as increase in cell viability at 30 uM after 72 hrs by CellTiter-Glo assay. It is filed as functional, cell-based.

One may read the pEC50 as −log10 of the EC50, conventionally taken in molar units. Take `OC[C@@H]1CCCN1c1nc(NCCc2ccccc2Cl)c2ccccc2n1`: in test [1], the pEC50 is 5.84. Besides, the “%max” value in test [2] came out at 50.6%.

On to `OC[C@@H]1CCCN1c1nc(NCCc2ccccc2)c2ccccc2n1`, for which the pEC50 in test [1] is 6.32. Further, the “%max” value in test [2] was 54.4%.

Turning to `COc1ccc(CNc2nc(N3CCC[C@H]3CO)nc3ccccc23)cc1OC`, in test [1], the pEC50 is 5.73. Also, in test [2], the “%max” value turned out to be 44.9%.

Regarding `COc1ccccc1CCNc1nc(N2CCC[C@H]2CO)nc2ccccc12`, the pEC50 in test [1] is 5.45. Further, the “%max” value in test [2] was 56.6%.

As to `OC[C@@H]1CCCN1c1nc(NCCc2ccccc2F)c2ccccc2n1`, in test [1], the negative-log EC50 (pEC50) was 5.77. Moreover, the “%max” value in test [2] is 52.5%.

`COc1cccc(CCNc2nc(N3CCC[C@H]3CO)nc3ccccc23)c1`: the pEC50 in test [1] was 5.82. In test [2], the “%max” value was found to be 54.9%.

For `OC[C@@H]1CCCN1c1nc(NCCc2ccccc2Br)c2ccccc2n1`, in test [1], the pEC50 was 5.73. Moreover, the “%max” value in test [2] is recorded as 39%.

As to `OC[C@@H]1CCCN1c1nc(NCCc2ccc(F)cc2)c2ccccc2n1`, in test [1], the pEC50 was 5.67. Moreover, in test [2], the “%max” value was found to be 56.2%.

Take `OC[C@@H]1CCCN1c1nc(NCCc2ccc(Cl)cc2)c2ccccc2n1`: in test [1], the pEC50 is 6.29. Also, the “%max” value in test [2] is given as 57.3%.

In the case of `OC[C@@H]1CCCN1c1nc(NCCc2cccc(F)c2)c2ccccc2n1`, the negative-log EC50 (pEC50) in test [1] was 5.94. Further, the “%max” value in test [2] turned out to be 51.3%.

On to `COc1ccc(CNc2nc(N3CCCCC3CO)nc3ccccc23)cc1OC` (configuration not stated), for which the pEC50 in test [1] was 5.44. The “%max” value in test [2] came out at 69.4%.

Regarding `OC[C@@H]1CCCN1c1nc(NCCc2ccc(Br)cc2)c2ccccc2n1`, in test [1], the pEC50 is 6.19. Besides, the “%max” value in test [2] stood at 44.1%.

For the compound `OCC1CCCCN1c1nc(NCc2ccccc2)c2ccccc2n1` (configuration not stated), the negative logarithm of the EC50 (pEC50) in test [1] is 6.64. In addition, the “%max” value in test [2] is reported as 56.4%.

Consider `Cc1ccc(CCNc2nc(N3CCC[C@H]3CO)nc3ccccc23)cc1`, for which the pEC50 in test [1] was 6.18. Also, the “%max” value in test [2] was 34.2%.

On to `OC[C@@H]1CCCN1c1nc(NCCc2cccc(Br)c2)c2ccccc2n1`, for which, in test [1], the negative-log EC50 (pEC50) was 6.11. In addition, in test [2], the “%max” value is given as 53.2%.

Take `COc1ccc(CNc2nc(N3CCC[C@H]3CO)nc3ccccc23)cc1`: in test [1], the pEC50 was 5.39. In addition, the “%max” value in test [2] was determined as 57.2%.

For the compound `OCC1CCCCN1c1nc(NCc2ccc(Cl)cc2)c2ccccc2n1` (configuration not stated), the pEC50 in test [1] is 6.68. Moreover, the “%max” value in test [2] was 54.7%.

Consider `OC[C@@H]1CCCN1c1nc(NCCc2cccc(Cl)c2)c2ccccc2n1`, for which, in test [1], the pEC50 is 5.98. For the same compound, the “%max” value in test [2] is on record as 51.5%.

On to `COc1ccc(CNc2nc(N3CCCC[C@@H]3CO)nc3ccccc23)cc1`, for which the outcome in test [3] was Active.

As to `COc1ccc(CNc2nc(N3CCCC[C@H]3CO)nc3ccccc23)cc1`, the outcome in test [3] was Active.

On to `Nc1nnc(Sc2cc(-n3cccc3)c(Cl)cc2[N+](=O)[O-])[nH]1`, for which the outcome in test [4] was Active.

As for `OCC1CCCCN1c1nc(NCCc2ccccc2Br)c2ccccc2n1` (racemic), the negative-log EC50 (pEC50) in test [1] was 5.85. Further, the “%max” value in test [2] is given as 44.2%.

As to `OCC1CCCCN1c1nc(NCCc2ccc(F)cc2)c2ccccc2n1` (racemic), the negative logarithm of the EC50 (pEC50) in test [1] was 6.51. Also, the “%max” value in test [2] came out at 47.5%.

On to `Cc1ccc(CCNc2nc(N3CCCCC3CO)nc3ccccc23)cc1` (racemic), for which the pEC50 in test [1] is 6.85. For the same compound, the “%max” value in test [2] is recorded as 33.6%.

For `OCC1CCCCN1c1nc(NCCc2ccc(Cl)cc2)c2ccccc2n1` (racemic), in test [1], the pEC50 was 6.77. In test [2], the “%max” value is on record as 57.6%.

For `OCC1CCCCN1c1nc(NCCc2ccccc2F)c2ccccc2n1` (racemic), the pEC50 in test [1] was 5.84. The “%max” value in test [2] amounted to 60.3%.

Turning to `OCC1CCCCN1c1nc(NCCc2ccccc2)c2ccccc2n1` (racemic), in test [1], the pEC50 is 6.44. The “%max” value in test [2] stood at 55.7%.

Take `COc1cccc(CCNc2nc(N3CCCCC3CO)nc3ccccc23)c1` (racemic): the negative logarithm of the EC50 (pEC50) in test [1] was 5.59. Besides, the “%max” value in test [2] came out at 69.2%.

As to `OCC1CCCCN1c1nc(NCCc2cccc(Br)c2)c2ccccc2n1` (racemic), in test [1], the pEC50 was 6.11. Also, the “%max” value in test [2] is listed as 51.7%.

Take `OCC1CCCCN1c1nc(NCCc2cccc(Cl)c2)c2ccccc2n1` (racemic): in test [1], the negative logarithm of the EC50 (pEC50) is 6.10. In addition, in test [2], the “%max” value was 46.2%.

With `OCC1CCCCN1c1nc(NCCc2cccc(F)c2)c2ccccc2n1` (racemic), in test [1], the negative logarithm of the EC50 (pEC50) was 5.73. Moreover, in test [2], the “%max” value stood at 57.3%.

On to `OCC1CCCCN1c1nc(NCCc2ccc(Br)cc2)c2ccccc2n1` (racemic), for which the pEC50 in test [1] is 6.47. In addition, the “%max” value in test [2] was 52.8%.

For the compound `COc1ccc(CCNc2nc(N3CCCCC3CO)nc3ccccc23)cc1` (racemic), the pEC50 in test [1] was 6.51. The “%max” value in test [2] is 58.6%.

Consider `OCC1CCCCN1c1nc(NCCc2ccccc2Cl)c2ccccc2n1` (racemic), for which the pEC50 in test [1] is 6.33. In test [2], the “%max” value is 51.4%.

For the compound `COc1ccccc1CCNc1nc(N2CCCCC2CO)nc2ccccc12` (racemic), the pEC50 in test [1] is 5.80. In addition, the “%max” value in test [2] was 46.9%.
